Experiment: Toxicity liver stage against HepG2, at 10uM
Type: cell-based
Set-up: test concentration 10 uM, cell line HepG2-A16-CD81EGFP
Conditions: human, HepG2-A16-CD81EGFP cells; read-out: INHIBITION
In short: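 Uninfected HepG2-A16-CD81EGFP cells, 3 × 10^3 per well, 1536-well, plated on prespotted compound at 10 μM final, parasite-free screening media added to match infected plates; puromycin 10 μM positive, DMSO 0.5% negative; run in parallel with 48 h PbLuc assay at 37 °C, 5% CO2; viability by CellTiter-Glo luminescence, normalized to controls.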

Cn1ccnc1CN1C(=O)CO[C@H]2CN(Cc3ccc(F)c(F)c3)C[C@H]21
cytotoxicity at 10 µM: -2.83%

COc1ccc(CN2CCOC[C@H](Oc3cccnc3)C2)cc1
cytotoxicity at 10 µM: -4.03%

COc1ccc(CNC[C@H]2Cn3ccnc3CO2)cn1
cytotoxicity at 10 µM: 8.73%

CCN(CC)S(=O)(=O)c1ccc2c(c1)N(Cc1ccncc1)C(=O)CS2
cytotoxicity at 10 µM: -5.62%

O=C(Cn1cccc(S(=O)(=O)N2CCCC2)c1=O)c1ccccc1Cl
cytotoxicity at 10 µM: 1.08%

O=C(Nc1cnc(Oc2ccccc2)nc1)C1CC1
cytotoxicity at 10 µM: 0.174%

Cc1ccc(C(=O)NCCn2nc(-n3cncn3)ccc2=O)c(C)c1
cytotoxicity at 10 µM: -1.25%

CS(=O)(=O)NCc1cncc2c1CCN(C(=O)c1ccccn1)C2
cytotoxicity at 10 µM: 0.734%

O=C(c1ccco1)N1Cc2nccn2CC(Cn2ncccc2=O)C1 (stereo not given)
cytotoxicity at 10 µM: 5.09%

O=C(c1cnccn1)N1CCC2(CCN(Cc3ccsc3)CC2)CC1
cytotoxicity at 10 µM: 1.2%

O=C(c1ccncn1)N1CCO[C@H]2[C@@H](OCc3cccnc3)CC[C@@H]21
cytotoxicity at 10 µM: -7.69%

O=C(O)[C@H]1OCC(=O)N(Cc2cccc(F)c2)[C@@H]1c1ccc(Cl)cc1
cytotoxicity at 10 µM: 8.9%

CN1C[C@@H](C(=O)NC(C)(C)C)[C@@]2(CCc3ccccc3C(=O)N2)C1
cytotoxicity at 10 µM: -3.79%

Cc1cnc(CC2COCCN(C(=O)CN3CCOCC3)C2)cn1 (stereo not given)
cytotoxicity at 10 µM: 9.07%

Cc1c(CN2CCCC(O)C2)[nH]c2ccc(F)cc12 (stereo not given)
cytotoxicity at 10 µM: 9.35%

Cc1cc(Oc2ccccc2)nc(C2CCCCN2)n1 (stereo not given)
cytotoxicity at 10 µM: -2.64%

CC(C)S(=O)(=O)N1C[C@@H](c2ccccc2)[C@H]2[C@H]1CCCCCN2C
cytotoxicity at 10 µM: 0.247%

CN1CCN(c2ncccc2N)CC1
cytotoxicity at 10 µM: 11.5%

CN(CCc1ccccn1)C(=O)Nc1cc(C(F)(F)F)c[nH]c1=O
cytotoxicity at 10 µM: 17.2%

O=S(=O)(c1ccccc1)N1CCCC(Cn2cncn2)C1 (stereo not given)
cytotoxicity at 10 µM: -4.28%

CCC1CN(CC(=O)NC2(C#N)CCCC2)CCN1CCOC (stereo not given)
cytotoxicity at 10 µM: 4.56%

Cc1ncsc1C(=O)N1CCCC1c1c(C)nn(C)c1C (stereo not given)
cytotoxicity at 10 µM: 0.71%

N#Cc1cccnc1N1CCC(Nc2ccccc2)C1 (stereo not given)
cytotoxicity at 10 µM: -3.37%

N#CC1(NC(=O)c2nccc3ccccc23)CCC2(CC1)OCCO2
cytotoxicity at 10 µM: 2.48%

COc1ccc2c(c1)CN(c1nc(C)cc(C)n1)CC2
cytotoxicity at 10 µM: -0.734%

CCN(CC)c1ccc(CNC(=O)c2cccc(C)n2)cn1
cytotoxicity at 10 µM: 9.47%

Cc1nc(C)c(C(=O)N(C)Cc2cnn(C)c2)s1
cytotoxicity at 10 µM: -1.57%

Cc1ccc(C(=O)N(C)CC(=O)Nc2cccc(C)n2)cn1
cytotoxicity at 10 µM: -21.2%

CCOCCNC(=O)Cc1cccc(I)c1
cytotoxicity at 10 µM: 9.62%

CCC(=O)N1CCCN(C(=O)C2SCCc3sccc32)CC1 (stereo not given)
cytotoxicity at 10 µM: -8.98%

Cc1cnn(CC2CCCCN2CC(=O)Nc2nncs2)c1 (stereo not given)
cytotoxicity at 10 µM: -0.208%

COCCn1cc(C(=O)N2CCCC2c2cccc(C)c2)ccc1=O (stereo not given)
cytotoxicity at 10 µM: 5.59%

CC(C)CC(=O)NCCCc1cc(N)n(-c2ccccc2)n1
cytotoxicity at 10 µM: -5.29%

CCCc1cc(NC2CCc3nc(CC)nn3C2)n2ncnc2n1 (stereo not given)
cytotoxicity at 10 µM: -16.3%

CCN(C(c1cccnc1)c1ccc(F)cc1F)S(C)(=O)=O (stereo not given)
cytotoxicity at 10 µM: 10.8%

Cc1ccc(C(=O)N2CCCN(C)c3ccc(F)cc32)o1
cytotoxicity at 10 µM: -5.26%

OC1CCN(c2ccnc3c(F)cc(Br)cc23)CC1
cytotoxicity at 10 µM: 11.6%

Cc1cnn(CC2CCCCN2C(=O)c2ccc(C#N)c(C)n2)c1 (stereo not given)
cytotoxicity at 10 µM: -1.18%

Cn1[nH]c(C2CC2)c(-c2ccc3c(c2)OCO3)c1=N
cytotoxicity at 10 µM: -47.5%

CN(C)CCn1ccc2cc(NC(=O)NCc3ncnn3C)ccc21
cytotoxicity at 10 µM: -6.52%

CCCc1noc(CCC(=O)N2CCCC(c3ccn[nH]3)C2)n1 (stereo not given)
cytotoxicity at 10 µM: 12.2%

O=C1COc2cc(C(=O)NCc3ccc(Cl)s3)ccc2N1
cytotoxicity at 10 µM: 1.55%

NS(=O)(=O)c1cnn(CCC(=O)N(Cc2ccccc2)C2CC2)c1
cytotoxicity at 10 µM: 4.53%

O=C(Nc1cccc(Cn2cccn2)c1)N1CCCC(N2CCCC2)C1 (stereo not given)
cytotoxicity at 10 µM: 4.13%

O=C(Nc1ccc(F)cc1F)N(CCC(F)(F)F)C[C@H](O)CO
cytotoxicity at 10 µM: -7.64%

NC(=O)C1CCN(Cc2ccc(S(=O)(=O)N3CCCC3)o2)CC1
cytotoxicity at 10 µM: 1.04%

Cc1csc(N2CCN(Cc3ccn(C)c(=O)c3)CC2)n1
cytotoxicity at 10 µM: 8.08%

CC(C)(C)CCN1CCN(Cn2nccc2-c2cccnc2)CC1
cytotoxicity at 10 µM: 23.2%

Cc1ccc(CCNC(=O)NC2CCN(CC(F)(F)F)C2=O)cn1 (stereo not given)
cytotoxicity at 10 µM: 4.75%

CCc1nc(CN2CCCC(N(C)Cc3cnc(C)s3)C2)no1 (stereo not given)
cytotoxicity at 10 µM: 2.89%

Cc1nc(C)n(CC2CCCN2CC(=O)NCc2ccco2)n1 (stereo not given)
cytotoxicity at 10 µM: -18.5%

Cc1n[nH]c(C)c1C1COCCN1C(=O)Cc1cccc(F)c1 (stereo not given)
cytotoxicity at 10 µM: -10.7%

Cc1ccc(N2CCCC3(CCN(C(=O)CC(F)(F)F)C3)C2)nn1 (stereo not given)
cytotoxicity at 10 µM: -108%

O=C(Cc1ccco1)N1C[C@H]2CCC[C@@]2(COCC2CC2)C1
cytotoxicity at 10 µM: -108%

COCc1cnc2n1CCN(C(=O)c1cn(C)c3ccccc13)C2C (stereo not given)
cytotoxicity at 10 µM: -108%

O=C1COC2(CCN(c3ccccn3)CC2)CN1Cc1ccccn1
cytotoxicity at 10 µM: -0.861%

CCn1cc2c(n1)C(COC)CN(C(=O)COc1ccccc1C)C2 (stereo not given)
cytotoxicity at 10 µM: 0.719%

Cc1ncoc1C(=O)N1CCn2c(COCC3CC3)cnc2C1C (stereo not given)
cytotoxicity at 10 µM: -1.67%

COCc1cc(CNCc2c(C)n(CC(C)C)c3ccccc23)n[nH]1
cytotoxicity at 10 µM: 12%

CC(C)[C@H]1CN(Cc2c[nH]nn2)C[C@@H]1NC(=O)C1CCOCC1
cytotoxicity at 10 µM: 22.3%

COCC(C)N1CCc2onc(-c3ccc(F)c(F)c3)c2C1 (stereo not given)
cytotoxicity at 10 µM: -4.31%

CCn1ccnc1CN1CCN(Cc2ccc(C)o2)[C@@H]2CS(=O)(=O)C[C@@H]21
cytotoxicity at 10 µM: -11.2%

CCCN1CCCn2nc(CNC(=O)CCOC)cc2C1
cytotoxicity at 10 µM: -12.2%

CCOc1ccc(C(=O)N2CCC(Oc3ccccc3)(C(=O)O)CC2)o1
cytotoxicity at 10 µM: 14.1%

c1cncc(CN(Cc2ccsc2)Cc2ccc(C3CCCCO3)o2)c1 (stereo not given)
cytotoxicity at 10 µM: 14.8%

CCCn1cc(NC(=O)NCC2CCS(=O)(=O)C2)nn1 (stereo not given)
cytotoxicity at 10 µM: 0.186%

O=C1CC2(CCN(Cc3ccc(C(F)(F)F)nc3)CC2)CN1
cytotoxicity at 10 µM: -6.33%

CNC(=O)c1ccc(-n2c(COCC(=O)O)nc3c(C)cccc32)o1
cytotoxicity at 10 µM: -3.33%

CN(C)Cc1ccc(C2CCCCN2C(=O)c2cc(=O)[nH]c(=O)[nH]2)cc1 (stereo not given)
cytotoxicity at 10 µM: -3.95%

CC(C)(O)CCc1ccc(C(=O)NCCC2CCCOC2)cc1 (stereo not given)
cytotoxicity at 10 µM: 0.782%

CN(CCc1nc2cc(Cl)ccc2[nH]1)C(=O)c1ncn[nH]1
cytotoxicity at 10 µM: -53.7%

CCCS(=O)(=O)N[C@H]1CN(c2ncccc2C(N)=O)C[C@@H]1C(C)C
cytotoxicity at 10 µM: 5.78%

O=C(CCSc1ccc2c(c1)OCCO2)NCC1CCS(=O)(=O)C1 (stereo not given)
cytotoxicity at 10 µM: -4.01%

O=C1CCC2(CCOC2)CN1Cc1ccc2nsnc2c1 (stereo not given)
cytotoxicity at 10 µM: -7.73%

Cc1cccc(OC2(C(=O)O)CCN(C(=O)CCc3ccco3)CC2)c1
cytotoxicity at 10 µM: 4.3%

Cc1ncc(C(=O)N2CCCC(C(=O)CCc3ccccc3)C2)s1 (stereo not given)
cytotoxicity at 10 µM: 19.4%

Cc1nc(CN(C)C(=O)c2ccc(Cn3cnnn3)cc2)cs1
cytotoxicity at 10 µM: -15.4%

CCN(Cc1noc(C)n1)C(=O)C(c1ccc(C)cc1)N(C)C (stereo not given)
cytotoxicity at 10 µM: -5.21%

Cc1ccc(C(=O)N2CCCC3(C2)C(=O)N(C)c2ccccc23)c(=O)[nH]1 (stereo not given)
cytotoxicity at 10 µM: -7.52%

CC(=O)N1CCCC(C(=O)N2CCN(c3cnn(C)c(=O)c3)CC2)C1 (stereo not given)
cytotoxicity at 10 µM: 0.761%

CCc1cc(N[C@H]2CCC[C@H]2CO)n2nc(C)c(C)c2n1
cytotoxicity at 10 µM: 3.41%

CCOCC1CCN(C(=O)C(c2ccccc2F)N(C)C)CC1 (stereo not given)
cytotoxicity at 10 µM: 5.06%

CC(C)(C)OC(=O)NC1CCCN(Cc2cccs2)C1 (stereo not given)
cytotoxicity at 10 µM: -40.7%

Cc1nc(N2CCN(C(=O)c3ccccc3)CC2)cc(-n2ccnc2)n1
cytotoxicity at 10 µM: 0.0237%

CCC(C)c1ccc(NC(=O)C2CCN(C(=O)COC)CC2)cc1 (stereo not given)
cytotoxicity at 10 µM: -3.16%

Cc1cc(CN[C@@H](C)C(N)=O)c(C)s1
cytotoxicity at 10 µM: -6.55%

CC(C)C(C)N(Cc1ccccn1)Cc1ccco1 (stereo not given)
cytotoxicity at 10 µM: -1.99%

O=C1Nc2ccccc2C12CCCN(Cc1ccncc1)C2 (stereo not given)
cytotoxicity at 10 µM: 4.32%

CNc1cc(C)nc(N2CCC3(CC2)[C@H](O)C[C@@H]3OCCO)n1
cytotoxicity at 10 µM: -1.82%

Cc1cc(NCc2cc3n(n2)CCCN(C(=O)N(C)C)C3)ncn1
cytotoxicity at 10 µM: -11.4%

Cc1cc(N2CCN3CCCCC3C2)n2nc(C)c(C)c2n1 (stereo not given)
cytotoxicity at 10 µM: -10.4%

Cc1cc(-c2nn(C)c(Cl)c2CN2CCOCC2CC(=O)O)no1 (stereo not given)
cytotoxicity at 10 µM: -12.2%

COc1ccccc1OCCNC(=O)CN1CCN(C)CC1C (stereo not given)
cytotoxicity at 10 µM: -12.1%

CC(C)c1ncc2c(n1)CN(Cc1nc(-c3ccco3)no1)CC2
cytotoxicity at 10 µM: -11.4%

c1ccc(-n2ccc(CNC3CCc4ncnn4C3)n2)cc1 (stereo not given)
cytotoxicity at 10 µM: -2.57%

CCCc1nnc(NC(=O)Cc2c(C)nc(C)[nH]c2=O)s1
cytotoxicity at 10 µM: -10.7%

Cc1cc(NC(=O)CN2CCc3cncnc3C2)no1
cytotoxicity at 10 µM: -11.5%

Cc1ccc2[nH]c(C(=O)N3CCCC3Cn3cccn3)cc2c1 (stereo not given)
cytotoxicity at 10 µM: -12%

Cn1cc(CCNC(=O)NC2CCN(Cc3ccccn3)CC2)cn1
cytotoxicity at 10 µM: -16.4%

COc1ccc(NC(=O)NCCCn2nc3ccccn3c2=O)cc1
cytotoxicity at 10 µM: -13.3%

CC1CCCCN1CCNC(=O)c1ccn(-c2cccc(F)c2)n1 (stereo not given)
cytotoxicity at 10 µM: -26%

Cc1csc(N2CCCN(C(=O)C(C(C)C)n3cncn3)CC2)n1 (stereo not given)
cytotoxicity at 10 µM: -7.71%

CCOc1ccccc1-c1cc(N)[nH]n1
cytotoxicity at 10 µM: 5.75%

Cc1ccc(C(=O)N2CC[C@H]3[C@@H]2CCC(=O)N3c2ccccc2)cn1
cytotoxicity at 10 µM: -112%

Cc1oncc1C(=O)NCc1cc(=O)n2c(n1)CN(C)CCC2
cytotoxicity at 10 µM: 5.02%

Cn1nc(C2CNCCO2)cc1CCOc1ccc(Cl)cc1 (stereo not given)
cytotoxicity at 10 µM: -7.72%

O=C(NC[C@]12COC[C@H]1CN(Cc1cccnc1)C2)C1CCC1
cytotoxicity at 10 µM: -105%

Cc1ccc(CN2CCC3(CC2)NC(=O)CC3c2ccncc2)cc1C (stereo not given)
cytotoxicity at 10 µM: 3.75%

O=C(C1=CCCC1)N1C[C@@H]2COC[C@]2(COc2ncccc2F)C1
cytotoxicity at 10 µM: -99.3%

c1cnn(Cc2cn3c(n2)CN(Cc2nccs2)CC3)c1
cytotoxicity at 10 µM: 2.76%

Reference: ChEMBL document CHEMBL4513216, “Probing the Open Global Health Chemical Diversity Library for Multistage-Active Starting Points for Next-Generation Antimalarials” (ACS Infect Dis, 2020)
